Screens from PubChem.
iPSC survival up – enhancers of human iPSC single-cell survival. 360,000 tested, 0.044% active. hiPSC single-cell survival, ATPlite luminescence; 100% = ROCK inhibitor wells, 0% = DMSO. survival enhancement, % at 20 µM; in the data active = survival enhancement above about 18%;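 note: cells exposed to compounds for 16 hours before the ATP read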
CendR NRP1 mod – alters CendR peptide binding to human NRP-1; FAM-RPARPAR peptide binding to NRP-1, fluorescence polarization; AID 602438; inhibition, % at 25 µM; 360,000 tested, 0.85% active; O14786;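 active = inhibition or corrected inhibition above about 18%, plus a signal ratio from 0.5 to 1.5, limit read from the data, passing the limit was not always enough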
MT1-MMP act inh – blocks activation of human MT1-MMP; P50281; HT1080 RFP-PRO-GFP cells, GFP/RFP ratio fluorescence, overnight; percent of plate control window, DMSO zero; GFP/RFP ratio change, % at 20 µM; 360,000 tested, 0.061% active;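 active = GFP/RFP ratio change of at least 30% with cell ATP level not reduced by more than half and red fluorescence within 50% of control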
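Compound: 20 µM single dose, 1% DMSO / System: HT1080 RFP-PRO-GFP cells / Controls: DMSO and RFP-L50D-GFP cell wells / Read-out basis: GFP/RFP fluorescence ratio / Schedule: overnight compound exposure at 37 °C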
SKN-1 inh – blocks SKN-1 activity in C. elegans; C. elegans VP596 Pgst-4::GFP/RFP ratio, acrylamide-induced, 24 h; inhibition, % at 21.8 µM; 360,000 tested, 0.49% active;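 active = interference check ratio from 0.5 to 1.5 plus GFP to RFP signal ratio inhibition reaching or exceeding a fixed threshold, cut at about 30% in these data, passing the limit was not always enough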
An asterisk follows results filed as active. Shown are actives, neighbours in structure and some others; about 1.4% of the full set was active somewhere.

For Cc1nc2scc(C)n2c(=O)c1S(=O)(=O)NC(C)c1ccccc1 (stereo not drawn) the results were iPSC survival up -0.1, CendR NRP1 mod 2.5, MT1-MMP act inh 0.2 and SKN-1 inh 8.6.
`C[C@@H](NC(=O)c1nc[nH]c1C(=O)NC1CCN(C(=O)OC(C)(C)C)CC1)c1ccccc1` gave iPSC survival up -2.8, CendR NRP1 mod 22.4*, MT1-MMP act inh 1.9 and SKN-1 inh -0.5.
Cc1ccc(-n2c(C)nnc2SCC(=O)Nc2ccccc2)cc1 was read as iPSC survival up 0.9, CendR NRP1 mod 19.6*, MT1-MMP act inh -0.3 and SKN-1 inh 31.8.
Screening c1ccc(-c2ccc(-c3nc(-c4cccnc4)no3)cc2)cc1 returned iPSC survival up -2.5, CendR NRP1 mod -1.4, MT1-MMP act inh -6.5 and SKN-1 inh 43.1*.
For N#C/C(=N\Nc1ccc(Cl)cc1)C(N)=S the results were iPSC survival up 0.0, CendR NRP1 mod 3.2, MT1-MMP act inh 7.7 and SKN-1 inh 39.1*.
For C[C@H](CO)N1C[C@H](C)[C@@H](CN(C)C(=O)Nc2ccc3c(c2)OCO3)Oc2c(NS(=O)(=O)c3ccc(F)cc3)cccc2C1=O the results were iPSC survival up 1.7, CendR NRP1 mod 31.0*, MT1-MMP act inh 2.7 and SKN-1 inh 3.8.
C/C(=N\Nc1ccc(Cl)c(C(=O)O)c1)c1ccc(Br)s1 was read as iPSC survival up 1.1, CendR NRP1 mod -8.6, MT1-MMP act inh 1.6 and SKN-1 inh 43.6*.
Screening CCN1C/C(=C\c2cccc([N+](=O)[O-])c2)C(=O)/C(=C/c2cccc([N+](=O)[O-])c2)C1 returned iPSC survival up 55.8*, CendR NRP1 mod 8.5, MT1-MMP act inh -17.3 and SKN-1 inh 8.0.
For CC(C)(C)NC(=O)Nc1ccc(Br)cc1 the results were iPSC survival up 3.1, CendR NRP1 mod -8.1, MT1-MMP act inh -1.1 and SKN-1 inh 16.6.
Screening COc1cccc(N2CC(O)=C(c3ccccc3)C2=N)c1 returned iPSC survival up 10.5, CendR NRP1 mod 14.8, MT1-MMP act inh 1.2 and SKN-1 inh 35.2*.
`C=CCN1C(=O)/C(=c2\sc3nc(=O)c(Cc4ccccc4Cl)nn3c2=O)c2ccccc21` gave iPSC survival up -0.5, CendR NRP1 mod 5.1, MT1-MMP act inh 3.5 and SKN-1 inh 1.9.
Screening CSCCC(NC(=O)c1ccc(Cl)cc1Cl)C(=O)NCC(c1cccs1)N(C)C (stereo not drawn) returned iPSC survival up -0.4, CendR NRP1 mod 25.5*, MT1-MMP act inh 1.4 and SKN-1 inh -3.8.
`CC(=O)NCCNC(=O)C1(C)Cc2c(-c3cccc(C(N)=O)c3)ccnc2O1` (stereo not drawn) gave iPSC survival up 6.9, CendR NRP1 mod -7.8, MT1-MMP act inh 9.3 and SKN-1 inh -14.9.
For CCOC(=O)C1=C(CSc2nc(CC)c(C)cc2C#N)OC(N)=C(C#N)C1c1ccccc1 (stereo not drawn) the results were iPSC survival up 4.0, CendR NRP1 mod -7.4, MT1-MMP act inh -25.8 and SKN-1 inh 7.6.
Screening COc1ccccc1Nc1nc(Cl)nc(Nc2ccccc2OC)n1 returned iPSC survival up -0.8, CendR NRP1 mod 26.1*, MT1-MMP act inh 1.2 and SKN-1 inh 5.9.
Screening O=C1c2ccccc2C(=O)c2c(/C=C/N3CCCCC3)ccnc21 returned iPSC survival up -1.9, CendR NRP1 mod 79.8*, MT1-MMP act inh -44.7 and SKN-1 inh 27.4.
`CCc1ccc(-c2ccc3nnc(SCC(N)=O)n3n2)cc1` gave iPSC survival up -0.4, CendR NRP1 mod 23.8*, MT1-MMP act inh 2.1 and SKN-1 inh 2.5.
For Cc1ccsc1C(=O)OCC(=O)Nc1sccc1C(N)=O the results were iPSC survival up 20.3*, CendR NRP1 mod -14.6, MT1-MMP act inh -5.3 and SKN-1 inh -5.6.
Clc1ccc(OCCCCCN2CCOCC2)cc1 was read as iPSC survival up -0.7, CendR NRP1 mod 3.1, MT1-MMP act inh -0.7 and SKN-1 inh 39.5*.
For CC(C)NS(=O)(=O)c1ccc2c(c1)oc(=O)n2C the results were iPSC survival up 1.2, CendR NRP1 mod 21.9*, MT1-MMP act inh 1.6 and SKN-1 inh 10.3.
`COc1ccc(-c2[nH]ncc2/C=C(/C#N)C(=O)NC2CCCCC2)cc1` gave iPSC survival up -3.8, CendR NRP1 mod 6.7, MT1-MMP act inh -14.5 and SKN-1 inh -16.3.
Screening Cn1c(/C(C#N)=C(\O)c2ccc([N+](=O)[O-])s2)nc2ccccc21 returned iPSC survival up -0.3, CendR NRP1 mod -18.7, MT1-MMP act inh 3.8 and SKN-1 inh 40.4*.
`COc1cc(C(=O)Nc2cc3c(cc2N2CCCCC2)n(C)c(=O)n3C)cc(OC)c1OC` gave iPSC survival up -0.3, CendR NRP1 mod 28.5*, MT1-MMP act inh 24.5 and SKN-1 inh 1.5.
Screening C/C(=C\C(=O)c1ccc(C)cc1)NCc1ccc(F)cc1 returned iPSC survival up -1.3, CendR NRP1 mod 6.5, MT1-MMP act inh -5.6 and SKN-1 inh 12.5.
Screening Cn1c(=O)oc2cc(S(=O)(=O)N3CCN(c4cccc(Cl)c4)CC3)ccc21 returned iPSC survival up -0.3, CendR NRP1 mod -63.3, MT1-MMP act inh -14.7 and SKN-1 inh 26.3.
COc1cc2oc(=O)cc(-c3ccc(-c4ccc(C#N)cc4)cc3)c2c(OC)c1OC was read as iPSC survival up -0.2, CendR NRP1 mod -5.8, MT1-MMP act inh 4.7 and SKN-1 inh 8.2.
For COc1ccc(OCC(O)CNC(C)c2ccccc2)cc1 (stereo not drawn) the results were iPSC survival up 0.7, CendR NRP1 mod -4.3, MT1-MMP act inh 1.5 and SKN-1 inh -5.7.
Screening O=C1C(Br)=Cc2cccc3cccc1c23 returned iPSC survival up -0.5, CendR NRP1 mod 26.6*, MT1-MMP act inh 41.0 and SKN-1 inh 28.6.
Cc1ccc(NC(=O)CN2C(=O)N/C(=C\c3cccnc3)C2=O)cc1 was read as iPSC survival up -1.2, CendR NRP1 mod 3.7, MT1-MMP act inh 4.3 and SKN-1 inh -2.1.
`O=C(COC(=O)c1cc(Cl)ccc1O)NCCC1=CCCCC1` gave iPSC survival up -0.2, CendR NRP1 mod 20.5*, MT1-MMP act inh 2.1 and SKN-1 inh 8.4.
COC(=O)c1sccc1Oc1ccc(F)cc1[N+](=O)[O-] was read as iPSC survival up 5.0, CendR NRP1 mod -9.2, MT1-MMP act inh 0.8 and SKN-1 inh -10.5.
Screening CC(=O)Nc1ccc(-c2csc(NCc3ccccc3)n2)cc1 returned iPSC survival up -0.4, CendR NRP1 mod -5.2, MT1-MMP act inh 1.2 and SKN-1 inh 12.7.
For CC1ON=C(c2ccccn2)N(Cc2ccc3c(c2)OCO3)C1=O (stereo not drawn) the results were iPSC survival up 2.9, CendR NRP1 mod 4.7, MT1-MMP act inh 2.2 and SKN-1 inh -15.6.
Screening CCOc1ccc(NC(=O)CCc2c(C)nn(-c3ccc(N4CCCCC4)nn3)c2C)cc1 returned iPSC survival up -0.3, CendR NRP1 mod 2.0, MT1-MMP act inh -0.3 and SKN-1 inh 19.2.
For CCOC(=O)C1(CCOc2ccccc2)CCN(CC(O)CO)CC1 (stereo not drawn) the results were iPSC survival up -0.1, CendR NRP1 mod 11.6, MT1-MMP act inh -0.9 and SKN-1 inh 8.4.
